Data taken from ChEMBL document CHEMBL1177643, “Synthesis, DNA-binding ability and anticancer activity of benzothiazole/benzoxazole-pyrrolo[2,1-c][1,4]benzodiazepine conjugates” (Bioorg Med Chem, 2010).

How the values were obtained:
Calf thymus DNA = assay: Binding affinity to calf thymus duplex-form DNA assessed as melting temperature at 1:5 compound/DNA ratio after 18 hrs; format: nucleic-acid assay; settings: Bos taurus
A-375 [1] = assay: Cell cycle arrest in human A375 cells assessed as accumulation at G2/M phase at 2 uM after 24 hrs using propidium iodide staining by flow cytometry; format: functional
In short: (§1)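 A375 cells (5×10^5) grown 24 h, then exposed to compound 24 h (DMSO control). Trypsin–EDTA harvest, fixed in ice-cold 70% ethanol at 4 °C 30 min, RNase A 37 °C 30 min, propidium iodide staining. DNA content measured by flow cytometry on 20,000 events, gated as sub-G1/G0, G1, S and G2/M.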

SW-620 = assay: Growth inhibition of human SW620 cells after 48 hrs by sulforhodamine B assay; format: functional; settings: SW-620, 48 h
In short: (§2)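 Panel of 60 human cancer cell lines; for each compound, dose–response curves per cell line measured at a minimum of five concentrations at 10-fold dilutions. Cells exposed continuously to drug for 48 h, and growth was read out by sulforhodamine B staining.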

A-375 [2] = assay: Cell cycle arrest in human A375 cells assessed as accumulation at G0/G1 phase at 2 uM after 24 hrs using propidium iodide staining by flow cytometry; format: functional; in short: as §1
OVCAR-3 = assay: Growth inhibition of human OVCAR-3 cells after 48 hrs by sulforhodamine B assay; format: functional; settings: OVCAR-3, 48 h; in short: as §2
OVCAR-8 = assay: Growth inhibition of human OVCAR8 cells after 48 hrs by sulforhodamine B assay; format: functional; settings: OVCAR-8, 48 h; in short: as §2
786-0 = assay: Growth inhibition of human 786-0 cells after 48 hrs by sulforhodamine B assay; format: functional; settings: 786-0, 48 h
In short: (§3)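 Dose–response in each cell line over at least five concentrations at 10-fold dilutions, with 48 h continuous exposure and sulforhodamine B read-out.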

MCF7 = assay: Growth inhibition of human MCF7 cells after 48 hrs by sulforhodamine B assay; format: functional; settings: MCF7, 48 h; in short: as §2
M14 = assay: Growth inhibition of human M14 cells after 48 hrs by sulforhodamine B assay; format: functional; settings: M14, 48 h; in short: as §2
CAKI-1 = assay: Growth inhibition of human Caki1 cells after 48 hrs by sulforhodamine B assay; format: functional; settings: CAKI-1, 48 h; in short: as §3
A549 = assay: Growth inhibition of human A549 cells after 48 hrs by sulforhodamine B assay; format: functional; settings: A549, 48 h; in short: as §3
SR = assay: Growth inhibition of human SR cells after 48 hrs by sulforhodamine B assay; format: functional; in short: as §2
HOP-92 = assay: Growth inhibition of human HOP92 cells after 48 hrs by sulforhodamine B assay; format: functional; settings: HOP-92, 48 h; in short: as §2
IGROV-1 = assay: Growth inhibition of human IGROV1 cells after 48 hrs by sulforhodamine B assay; format: functional; settings: IGROV-1, 48 h; in short: as §2
Hs-578T = assay: Growth inhibition of human Hs 578T cells after 48 hrs by sulforhodamine B assay; format: functional; in short: as §2
OVCAR-4 = assay: Growth inhibition of human OVCAR4 cells after 48 hrs by sulforhodamine B assay; format: functional; settings: OVCAR-4, 48 h; in short: as §2
SNB-75 = assay: Growth inhibition of human SNB75 cells after 48 hrs by sulforhodamine B assay; format: functional; settings: SNB-75, 48 h; in short: as §2
KM12 = assay: Growth inhibition of human KM12 cells after 48 hrs by sulforhodamine B assay; format: functional; settings: KM12, 48 h; in short: as §2
SF-539 = assay: Growth inhibition of human SF539 cells after 48 hrs by sulforhodamine B assay; format: functional; settings: SF-539, 48 h; in short: as §2
SNB-19 = assay: Growth inhibition of human SNB19 cells after 48 hrs by sulforhodamine B assay; format: functional; settings: SNB-19, 48 h; in short: as §2
HL-60 = assay: Growth inhibition of human HL-60(TB) cells after 48 hrs by sulforhodamine B assay; format: functional; settings: HL-60, 48 h; in short: as §2
[3] = Growth inhibition of human […] cells after 48 hrs by sulforhodamine B assay; format: functional; in short: as §2
RXF 393 = assay: Growth inhibition of human RXF393 cells after 48 hrs by sulforhodamine B assay; format: functional; settings: RXF 393, 48 h; in short: as §2
NCI-H522 = assay: Growth inhibition of human NCI-H522 cells after 48 hrs by sulforhodamine B assay; format: functional; settings: NCI-H522, 48 h; in short: as §2
A-375 [4] = assay: Cell cycle arrest in human A375 cells assessed as accumulation at G1 phase at 2 uM after 24 hrs using propidium iodide staining by flow cytometry; format: functional; in short: as §1
BT-549 = assay: Growth inhibition of human BT549 cells after 48 hrs by sulforhodamine B assay; format: functional; settings: BT-549, 48 h; in short: as §3
A-375 [5] = assay: Cell cycle arrest in human A375 cells assessed as accumulation at S phase at 2 uM after 24 hrs using propidium iodide staining by flow cytometry; format: functional; in short: as §1
HCT-116 = assay: Growth inhibition of human HCT116 cells after 48 hrs by sulforhodamine B assay; format: functional; settings: HCT-116, 48 h; in short: as §2
A-375 [6] = assay: Cell cycle arrest in human A375 cells assessed as accumulation at G0 phase at 2 uM after 24 hrs using propidium iodide staining by flow cytometry; format: functional; in short: as §1
Malme-3M = assay: Growth inhibition of human MALME-3M cells after 48 hrs by sulforhodamine B assay; format: functional; in short: as §2
PC-3 = assay: Growth inhibition of human PC3 cells after 48 hrs by sulforhodamine B assay; format: functional; settings: PC-3, 48 h; in short: as §2
NCI-H460 = assay: Growth inhibition of human NCI-H460 cells after 48 hrs by sulforhodamine B assay; format: functional; settings: NCI-H460, 48 h; in short: as §2
HCC 2998 = assay: Growth inhibition of human HCC2998 cells after 48 hrs by sulforhodamine B assay; format: functional; settings: HCC 2998, 48 h; in short: as §2
HCT-15 = assay: Growth inhibition of human HCT15 cells after 48 hrs by sulforhodamine B assay; format: functional; settings: HCT-15, 48 h; in short: as §2
EKVX = assay: Growth inhibition of human EKVX cells after 48 hrs by sulforhodamine B assay; format: functional; in short: as §3
SF-295 = assay: Growth inhibition of human SF295 cells after 48 hrs by sulforhodamine B assay; format: functional; settings: SF-295, 48 h; in short: as §2
UO-31 = assay: Growth inhibition of human UO31 cells after 48 hrs by sulforhodamine B assay; format: functional; settings: UO-31, 48 h; in short: as §2
A498 = assay: Growth inhibition of human A498 cells after 48 hrs by sulforhodamine B assay; format: functional; settings: A498, 48 h; in short: as §3
OVCAR-5 = assay: Growth inhibition of human OVCAR5 cells after 48 hrs by sulforhodamine B assay; format: functional; settings: OVCAR-5, 48 h; in short: as §2
SK-MEL-28 = assay: Growth inhibition of human SK-MEL-28 cells after 48 hrs by sulforhodamine B assay; format: functional; settings: SK-MEL-28, 48 h; in short: as §2
HOP-62 = assay: Growth inhibition of human HOP62 cells after 48 hrs by sulforhodamine B assay; format: functional; settings: HOP-62, 48 h; in short: as §2
LOX IMVI = assay: Growth inhibition of human LOXIMVI cells after 48 hrs by sulforhodamine B assay; format: functional; in short: as §2
K562 = assay: Growth inhibition of human K562 cells after 48 hrs by sulforhodamine B assay; format: functional; settings: K562, 48 h; in short: as §2
MDA-MB-435 = assay: Growth inhibition of human MDA-MB-435 cells after 48 hrs by sulforhodamine B assay; format: functional; settings: MDA-MB-435, 48 h; in short: as §2
NCI/ADR-RES = assay: Growth inhibition of human NCI/ADR-RES cells after 48 hrs by sulforhodamine B assay; format: functional; in short: as §2

For `COc1cc(-c2nc3ccccc3s2)ccc1OCCCCOc1cc2c(cc1OC)C(=O)N1CCC[C@H]1C=N2`, the ΔTm (Calf thymus DNA) was 0.5 °C, the Activity (A-375 [1]) was 4.45% and the GI50 (SW-620) was 794 nM. The Activity (A-375 [2]) was 90.55%, the GI50 (OVCAR-3) was 724 nM and the GI50 (OVCAR-8) was 1780 nM. The GI50 (786-0) was 891 nM, the GI50 (MCF7) was 407 nM and the GI50 (M14) was 1230 nM. The GI50 (CAKI-1) was 575 nM, the GI50 (A549) was 2690 nM and the GI50 (SR) was 295 nM. The GI50 (HOP-92) was 263 nM, the GI50 (IGROV-1) was 3090 nM and the GI50 (Hs-578T) was 1020 nM. For the same compound, the GI50 (OVCAR-4) was 1620 nM, the GI50 (SNB-75) was 1230 nM and the GI50 (KM12) was 1020 nM. The GI50 (SF-539) was 537 nM, the GI50 (SNB-19) was 1620 nM and the GI50 (HL-60) was 513 nM. For the same compound, the GI50 [3] was 309 nM, the GI50 (RXF 393) was 240 nM and the GI50 (NCI-H522) was 550 nM. The Activity (A-375 [4]) was 69.69%, the GI50 (BT-549) was 282 nM and the Activity (A-375 [5]) was 5%. For the same compound, the GI50 (HCT-116) was 525 nM, the Activity (A-375 [6]) was 20.86% and the GI50 (Malme-3M) was 1550 nM. The GI50 (PC-3) was 407 nM, the GI50 (NCI-H460) was 646 nM and the GI50 (HCC 2998) was 646 nM. The GI50 (HCT-15) was 1320 nM, the GI50 (EKVX) was 1740 nM and the GI50 (SF-295) was 1910 nM. For the same compound, the GI50 (UO-31) was 1230 nM, the GI50 (A498) was 1620 nM and the GI50 (OVCAR-5) was 501 nM. The GI50 (SK-MEL-28) was 2140 nM, the GI50 (HOP-62) was 1410 nM and the GI50 (LOX IMVI) was 724 nM. The GI50 (K562) was 339 nM, the GI50 (MDA-MB-435) was 1350 nM and the GI50 (NCI/ADR-RES) was 1910 nM.

With `COc1cc(-c2nc3ccccc3s2)ccc1OCCCCCOc1cc2c(cc1OC)C(=O)N1CCC[C@H]1C=N2` the ΔTm (Calf thymus DNA) was 6.3 °C, the Activity (A-375 [1]) was 3.1% and the GI50 (SW-620) was 56.2 nM. For the same compound, the Activity (A-375 [2]) was 93.79%, the GI50 (OVCAR-3) was 97.7 nM and the GI50 (OVCAR-8) was 141 nM. For the same compound, the GI50 (786-0) was 27.5 nM, the GI50 (MCF7) was 19.1 nM and the GI50 (M14) was 39.8 nM. It also gave a GI50 (CAKI-1) of 117 nM, a GI50 (A549) of 240 nM and a GI50 (SR) of 17.4 nM. For the same compound, the GI50 (HOP-92) was 44.7 nM, the GI50 (IGROV-1) was 347 nM and the GI50 (Hs-578T) was 141 nM. The GI50 (OVCAR-4) was 288 nM, the GI50 (SNB-75) was 145 nM and the GI50 (KM12) was 166 nM. For the same compound, the GI50 (SF-539) was 39.8 nM, the GI50 (SNB-19) was 219 nM and the GI50 (HL-60) was 33.1 nM. The GI50 [3] was 74.1 nM, the GI50 (RXF 393) was 51.3 nM and the GI50 (NCI-H522) was 41.7 nM. It also gave an Activity (A-375 [4]) of 67.04%, a GI50 (BT-549) of 21.9 nM and an Activity (A-375 [5]) of 3.11%. For the same compound, the GI50 (HCT-116) was 38.9 nM, the Activity (A-375 [6]) was 26.75% and the GI50 (Malme-3M) was 145 nM. For the same compound, the GI50 (PC-3) was 41.7 nM, the GI50 (NCI-H460) was 39.8 nM and the GI50 (HCC 2998) was 126 nM. It also gave a GI50 (HCT-15) of 224 nM, a GI50 (EKVX) of 204 nM and a GI50 (SF-295) of 67.6 nM. The GI50 (UO-31) was 200 nM, the GI50 (A498) was 174 nM and the GI50 (OVCAR-5) was 70.8 nM. For the same compound, the GI50 (SK-MEL-28) was 331 nM, the GI50 (HOP-62) was 45.7 nM and the GI50 (LOX IMVI) was 18.2 nM. The GI50 (K562) was 20.4 nM, the GI50 (MDA-MB-435) was 85.1 nM and the GI50 (NCI/ADR-RES) was 269 nM.
